The values below come from ChEMBL document CHEMBL1949657, “Chemical modification of the multitarget neuroprotective compound fisetin” (J Med Chem, 2012).

Calls of active or inactive are those of the source.

Test [1] concerns HT-22. The test can be described thus: Neuroprotective activity in mouse HT22 cells assessed as reduction in IAA-induced ischemia after 24 hrs by MTT assay. The class given is functional, cell-based. The method in brief: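 HT22 cells seeded at 5×10^3/well. Next day switched to DMEM + 7.5% DFCS with 20 μM IAA ± derivative doses for 2 h, then IAA-free medium with derivative for 20 h. MTT 2.5 μg/ml for 4 h at 37 °C, solubilised in DMF/SDS pH 4.7, A570 read. Controls for compound toxicity and assay interference. EC50 from dose series; tested twice, third time if EC50 < 1 μM.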

Test [2] has as its system HT-22. The test can be described thus: Neuroprotective activity against glutamate-induced GSH loss in mouse HT22 cells assessed as intracellular GSH level at 1 to 10 uM after 24 hrs. The class given is functional, cell-based. In short, it runs like this:
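HT22 cells given derivatives (1–10 μM) with 5 mM glutamate. After 24 h, cell extracts analysed for total intracellular GSH by chemical assay. Fisetin 10 μM as positive control. Tested twice; positives tested a third time.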

For test [3], the system named is PC-12. Briefly: Neurotrophic activity in rat PC12 cells assessed as neurite outgrowth at 1 to 10 uM after 24 hrs. The class given is functional, cell-based. In short, it runs like this: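 PC12 cells in N2 medium given derivatives (1–10 μM) for 24 h, fisetin 10 μM as positive control. 100 cells counted in each of three fields. A cell scored positive with ≥1 neurite longer than one cell-body diameter. Tested twice; positives tested a third time.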

In test [4] the test system is N9. The test can be described thus: Antiinflammatory activity in mouse N9 cells assessed as reduction of LPS-induced microglial activation at 1 to 10 uM measured as nitrite level after 24 hrs by Griess reagent-based assay. Type of test: functional. Details: scale not given: the % may be the effect or the level left. The method in brief: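 N9 microglia in DME with 7.5% DFCS, given 10 μg/ml LPS alone or with derivatives (1–10 μM) for 24 h. Medium spun to remove floating cells, then nitrite measured with Griess reagent, 10 min at room temperature, absorbance 550 nm. Fisetin 10 μM as positive control. Tested twice; positives tested a third time.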

A short description of test [5]: Antioxidant activity against ABTS radical assessed as trolox equivalent after 4 mins by TEAC assay. The class given is functional. The method in brief: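 ABTS radical cation formed overnight with potassium persulfate and diluted to OD ~0.7 at 734 nm, then mixed with derivative in ethanol. Loss of A734 followed over 4 min. TEAC = slope of % absorbance inhibition vs concentration divided by the slope for Trolox.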

Setting [6] is: Mus musculus, HT-22, 24 h, read-out: EC50.

As to `Cc1cc(O)c(C(=O)/C=C/c2ccc(O)cc2O)cc1C`, in test [1] (setting [6]), the 50% effective concentration (EC50) was 50 nM. Further, in test [2], the outcome was inactive. In test [3], the outcome was Active. Moreover, the values for the Activity in test [4] and in test [5] were 53% and 0.93 equiv, respectively.

As for `COc1cc(-c2ccccc2)nc2ccccc12`, the EC50 in test [1] (setting [6]) turned out to be 750 nM. Also, the outcome in test [2] and in test [3] was inactive. Besides, the Activity in test [4] amounted to 6%; in test [5], 0.12 equiv.

As for `Cc1cc2oc(-c3ccc(O)cc3O)c(O)c(=O)c2cc1C`, the EC50 in test [1] (setting [6]) was over 500 nM. Moreover, the outcome in test [2] and in test [3] was inactive. Also, the Activity in test [4] was found to be 0%; in test [5] it was 1.56 equiv.

Regarding `O=c1c(O)c(-c2ccc(O)c(O)c2)oc2c1ccc1ccccc12`, in test [1] (setting [6]), the concentration for a half-maximal effect (EC50) amounted to 90 nM. In test [2], the result was inactive. Further, in test [3], the outcome was Active. The Activity in test [4] amounted to 91%; in test [5] it was 2.4 equiv.

As to `CCOc1ccc(-c2cc(=O)c3ccc4ccccc4c3o2)cc1OCC`, in test [1] (ht-22), the EC50 result is listed as “Not Active”. The result in test [2] and in test [3] was inactive. For the same compound, the results for the Activity in test [4] and in test [5] were 2% and 0.2 equiv, respectively.

With `Cc1cc2oc(-c3ccc(O)c(O)c3)c(O)c(=O)c2cc1C`, the EC50 in test [1] (setting [6]) amounted to 500 nM. Moreover, the outcome in test [2] and in test [3] was inactive. Besides, the Activity in test [4] stood at 82%; in test [5], 1.89 equiv.

Regarding `CC(C)Oc1cc(-c2ccc(O)c(O)c2)nc2ccccc12`, the half-maximal effective concentration (EC50) in test [1] (setting [6]) came out at 20 nM. For the same compound, the outcome in test [2] and in test [3] was Active. For the same compound, the values for the Activity in test [4] and in test [5] were 80% and 0.18 equiv, respectively.

With `CCOc1ccc(/C=C/C(=O)c2cc(C)c(C)cc2O)cc1OCC`, the EC50 result in test [1] (ht-22) was “Not Active”. Also, the result in test [2] and in test [3] was inactive. The values for the Activity in test [4] and in test [5] were 56% and 0.09 equiv, respectively.

Take `COc1cc(-c2oc3c(ccc4ccccc43)c(=O)c2O)ccc1O`: the half-maximal effective concentration (EC50) in test [1] (setting [6]) was over 500 nM. Also, the outcome in test [2] was inactive. The outcome in test [3] was Active. Also, the Activity came out at 78% in test [4] and 0.63 equiv in test [5].

As to `COc1cc(-c2ccc(O)cc2O)nc2ccccc12`, in test [1] (setting [6]), the EC50 is over 500 nM. Also, the result in test [2] and in test [3] was inactive. For the same compound, the Activity in test [4] is 84%; in test [5], 0.05 equiv.

For `COc1cc(-c2ccc(O)cc2)nc2ccccc12`, the EC50 entry in test [1] (ht-22) is given as “Not Active”. For the same compound, the outcome in test [2] and in test [3] was inactive. In addition, the Activity was determined as 4% in test [4] and 0.81 equiv in test [5].

Regarding `COc1cc(-c2cc(=O)c3cc(C)c(C)cc3o2)ccc1OCc1ccccc1`, the EC50 in test [1] (setting [6]) turned out to be 500 nM. Further, the outcome in test [2] and in test [3] was inactive. The Activity in test [4] amounted to 83%; in test [5] it was 0.09 equiv.

On to `Cc1cc2oc(-c3ccc(N(C)C)cc3)cc(=O)c2cc1C`, for which the EC50 in test [1] (setting [6]) was over 500 nM. Moreover, the result in test [2] and in test [3] was inactive. Further, the Activity in test [4] worked out at 8%; in test [5], 0 equiv.

For the compound `O=c1cc(-c2ccc(O)c(O)c2)oc2c1ccc1ccccc12`, in test [1] (setting [6]), the EC50 was found to be 80 nM. Also, the outcome in test [2] was inactive. Besides, the result in test [3] was Active. Further, the Activity in test [4] came out at 55%; in test [5] it was 0.18 equiv.

For `O=c1cc(-c2ccc(N3CCCC3)cc2)oc2c1ccc1ccccc12`, the concentration for a half-maximal effect (EC50) in test [1] (setting [6]) worked out at 200 nM. Moreover, the result in test [2] and in test [3] was inactive. Also, the Activity was found to be 23% in test [4] and 0.03 equiv in test [5].

As to `CCOc1ccc(-c2oc3cc(C)c(C)cc3c(=O)c2O)cc1OCC`, the EC50 in test [1] (setting [6]) was 500 nM. The result in test [2] and in test [3] was inactive. In addition, the results for the Activity in test [4] and in test [5] were 11% and 0.84 equiv, respectively.

Take `CCOc1ccc(-c2oc3c(ccc4ccccc43)c(=O)c2O)cc1OCC`: the EC50 in test [1] (setting [6]) was 300 nM. The result in test [2] and in test [3] was inactive. Further, the Activity came to 13% in test [4] and 0.15 equiv in test [5].

For the compound `COc1cc(-c2cc(=O)c3ccc4ccccc4c3o2)ccc1O`, the EC50 in test [1] (setting [6]) came to 40 nM. The outcome in test [2] and in test [3] was inactive. For the same compound, the values for the Activity in test [4] and in test [5] were 19% and 0.2 equiv, respectively.

As for `COc1cc(-c2cc(OC)c3ccccc3n2)ccc1O`, the EC50 in test [1] (setting [6]) amounted to 500 nM. Moreover, the result in test [2] and in test [3] was inactive. In addition, the values for the Activity in test [4] and in test [5] were 90% and 0.15 equiv, respectively.

For `O=c1c(O)c(-c2ccc(O)c(O)c2)oc2ccc3ccccc3c12`, the EC50 in test [1] (setting [6]) was 250 nM. Further, the outcome in test [2] was inactive. Also, the outcome in test [3] was Active. For the same compound, the Activity in test [4] came out at 87%; in test [5], 1.26 equiv.

As to `O=c1c(O)c(-c2ccc(N3CCCC3)cc2)oc2c1ccc1ccccc12`, the 50% effective concentration (EC50) in test [1] (setting [6]) turned out to be 70 nM. Besides, the result in test [2] was inactive. Besides, the result in test [3] was Active. Besides, the values for the Activity in test [4] and in test [5] were 26% and 1.44 equiv, respectively.

Take `Cc1cc2oc(-c3ccc(O)c(O)c3)cc(=O)c2cc1C`: the EC50 in test [1] (setting [6]) was found to be 250 nM. The outcome in test [2] and in test [3] was inactive. Further, the Activity in test [4] came to 93%; in test [5], 0.27 equiv.

Turning to `CCOc1ccc(-c2cc(=O)c3cc(C)c(C)cc3o2)cc1OCC`, in test [1] (ht-22), the EC50 result is reported as “Not Active”. Further, the outcome in test [2] and in test [3] was inactive. Moreover, the Activity in test [4] was 2%; in test [5], 0.15 equiv.

Turning to `CCOc1cc(-c2ccc(O)c(O)c2)nc2ccccc12`, the EC50 in test [1] (setting [6]) was determined as 20 nM. Also, the result in test [2] and in test [3] was Active. Besides, the Activity in test [4] came out at 90%; in test [5], 0.9 equiv.

Turning to `COc1cc(/C=C/C(=O)c2ccc3ccccc3c2O)ccc1OCc1ccccc1`, the EC50 in test [1] (setting [6]) amounted to 500 nM. Also, the result in test [2] and in test [3] was inactive. Further, the results for the Activity in test [4] and in test [5] were 9% and 0.15 equiv, respectively.

On to `CCOc1ccc(/C=C/C(=O)c2ccc3ccccc3c2O)cc1OCC`, for which the EC50 result in test [1] (ht-22) is “Not Active”. In addition, the outcome in test [2] and in test [3] was inactive. Also, the Activity in test [4] came out at 5%; in test [5] it was 0.12 equiv.

Regarding `CCOc1ccc(-c2cc(OC)c3ccccc3n2)cc1OCC`, the 50% effective concentration (EC50) entry in test [1] (ht-22) is “Not Active”. Also, the result in test [2] and in test [3] was inactive. Moreover, the values for the Activity in test [4] and in test [5] were 76% and 0.12 equiv, respectively.
